Calls of active or inactive are those of the source. The calls are words filed in the database; no cut-off is given here.
Experiments:
D(1A) dopamine receptor [1] = molecular target: T1, D(1A) dopamine receptor (Homo sapiens, UniProt P21728); assay: Agonist activity at recombinant C-terminal RLuc8-fused human D1 receptor expressed in HEK29T cells co-expressing N-terminal Venus-tagged beta-arrestin2 assessed as increase in beta-arrestin2 recruitment at 10^-4M measured after 15 mins in presence of coelenterazine H by BRET assay relative to dopamine; format: cell-based
D(1A) dopamine receptor [2] = molecular target: T1, D(1A) dopamine receptor; assay: Agonist activity at recombinant C-terminal RLuc8-fused human D1 receptor expressed in HEK29T cells co-expressing N-terminal Venus-tagged beta-arrestin2 assessed as increase in beta-arrestin2 recruitment at 10^-4M measured after 15 mins in presence of coelenterazine H by BRET assay; format: cell-based
D(1A) dopamine receptor [3] = molecular target: T1, D(1A) dopamine receptor; assay: Agonist activity at recombinant human D1 receptor expressed in HEK29T cells assessed as induction of stimulatory G-protein-mediated cAMP accumulation measured after 15 mins by Glosensor-based FLIPR assay relative to dopamine; format: functional, cell-based
Summary of the method: (§1)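 GloSensor-22F cAMP biosensor in HEK293T cells co-expressing human D1, seeded in DMEM + 1% dialyzed FBS; next day GloSensor reagent equilibrated ≥15 min at room temperature in HBSS/20 mM HEPES pH 7.4, then drug added in HBSS/HEPES/0.1% BSA/0.01% ascorbic acid. Luminescence read after 15 min; normalized to dopamine maximum (100%); sigmoidal fit; maximum tested 10⁻⁴ M; ≥3 experiments in triplicate.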

D(1A) dopamine receptor [4] = molecular target: T1, D(1A) dopamine receptor; assay: Agonist activity at recombinant human D1 receptor expressed in HEK29T cells assessed as induction of stimulatory G-protein-mediated cAMP accumulation measured after 15 mins by Glosensor-based FLIPR assay; format: functional, cell-based; summary of the method: as §1
D(1A) dopamine receptor [5] = molecular target: T1, D(1A) dopamine receptor; assay: Agonist activity at recombinant C-terminal RLuc8-fused human D1 receptor expressed in HEK29T cells co-expressing N-terminal Venus-tagged beta-arrestin2 assessed as increase in beta-arrestin2 recruitment measured after 15 mins in presence of coelenterazine H by BRET assay; format: cell-based; conditions: read-out: EC50
D(1A) dopamine receptor [6] = molecular target: T1, D(1A) dopamine receptor; assay: Agonist activity at recombinant C-terminal RLuc8-fused human D1 receptor expressed in HEK29T cells co-expressing N-terminal Venus-tagged beta-arrestin2 assessed as increase in beta-arrestin2 recruitment measured after 15 mins in presence of coelenterazine H by BRET assay relative to dopamine; format: cell-based
D(1A) dopamine receptor [7] = molecular target: T1, D(1A) dopamine receptor; assay: Bias factor, transduction co-efficient for agonist activity at recombinant human D1 receptor expressed in HEK29T cells assessed as induction of stimulatory G-protein-mediated cAMP accumulation to agonist activity at recombinant C-terminal RLuc8-fused human D1 receptor expressed in HEK29T cells co-expressing N-terminal Venus-tagged beta-arrestin2 assessed as increase in beta-arrestin2 recruitment; format: functional, cell-based
Summary of the method: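 Dopamine as full-agonist reference; transduction coefficients log(τ/KA) for Gs-cAMP (GloSensor) and β-arrestin2 (BRET) computed relative to dopamine and averaged across experiments; bias factor derived by Kenakin method from the difference between Gs and β-arrestin2 coefficients.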

[8] = Cmax in Swiss albino mouse plasma at 50 mg/kg, ip measured up to 4 hrs by LC-MC/MS analysis; format: ADME, organism-based; design: dose 50 mg/kg, route intraperitoneal
Summary of the method: (§2)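 Male Swiss Albino mice (nine), 50 mg/kg i.p. in 5% NMP/5% Solutol HS-15/90% saline; plasma and brain taken from three mice per time point at 0.5, 1.5 and 4 h; brain homogenized 2:1 in ice-cold PBS pH 7.4; LC-MS/MS quantitation (LLOQ 1.01 ng/mL plasma, 3.03 ng/g brain); noncompartmental analysis.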

[9] = Cmax in Swiss albino mouse brain at 50 mg/kg, ip measured up to 4 hrs by LC-MC/MS analysis; format: ADME, organism-based; design: dose 50 mg/kg, route intraperitoneal; summary of the method: as §2
[10] = Toxicity in Swiss albino mouse at 50 mg/kg, ip measured up to 4 hrs; format: organism-based; conditions: in vivo
[11] = Ratio of drug level in brain to plasma in Swiss albino mouse at 50 mg/kg, ip measured up to 4 hrs by LC-MC/MS analysis; format: ADME, organism-based; summary of the method: as §2
D(1A) dopamine receptor [12] = molecular target: T1, D(1A) dopamine receptor; assay: Agonist activity at recombinant human D1 receptor expressed in HEK29T cells assessed as induction of stimulatory G-protein-mediated cAMP accumulation at 10'4M measured after 15 mins by Glosensor-based FLIPR assay relative to dopamine; format: functional, cell-based; summary of the method: as §1
D(1A) dopamine receptor [13] = molecular target: T1, D(1A) dopamine receptor; assay: Agonist activity at recombinant human D1 receptor expressed in HEK29T cells assessed as induction of stimulatory G-protein-mediated cAMP accumulation at 10'4M measured after 15 mins by Glosensor-based FLIPR assay; format: functional, cell-based; summary of the method: as §1

T1 sequence (P21728 whole entry, the tested form may be a part): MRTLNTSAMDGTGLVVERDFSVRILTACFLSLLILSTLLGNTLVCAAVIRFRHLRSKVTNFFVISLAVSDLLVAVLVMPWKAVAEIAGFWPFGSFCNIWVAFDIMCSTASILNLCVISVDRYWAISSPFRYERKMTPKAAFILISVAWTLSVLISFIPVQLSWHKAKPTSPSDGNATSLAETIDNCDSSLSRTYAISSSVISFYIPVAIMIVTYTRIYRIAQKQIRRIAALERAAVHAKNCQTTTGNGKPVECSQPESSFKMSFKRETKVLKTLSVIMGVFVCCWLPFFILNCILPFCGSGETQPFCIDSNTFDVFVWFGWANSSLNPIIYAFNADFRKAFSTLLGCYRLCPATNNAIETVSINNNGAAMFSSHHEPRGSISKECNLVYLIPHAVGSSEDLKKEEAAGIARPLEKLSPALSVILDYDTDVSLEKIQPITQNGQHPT

Compound | Emax (D(1A) dopamine receptor [1]) | Activity (D(1A) dopamine receptor [2]) | Emax (D(1A) dopamine receptor [3]) | EC50 (D(1A) dopamine receptor [4]) | EC50 (D(1A) dopamine receptor [5]) | other results
Cc1cc(Oc2nccn3ccnc23)ccc1-c1c(C)ncc2nccn12 | inactive | inactive | 85% | 260 nM | – | –
Cc1cc(Oc2nccc(O)c2C)ccc1-c1c(C)ncc2nccn12 | inactive | inactive | 34% | 160 nM | – | –
Cc1cc(Oc2nccc3ccccc23)ccc1-c1c(C)ncc2nccn12 | – | – | 82% | 15 nM | > 10000 nM | –
Cc1cc(Oc2nccc3occc23)ccc1-c1cccc2nccn12 | – | – | 95% | 2.7 nM | 180 nM | Emax (D(1A) dopamine receptor [6]): 63%; fold change (FC) (D(1A) dopamine receptor [7]): 1.3
COc1ccc(-c2ccc(Oc3nccc4occc34)cc2C)c(C)n1 | – | – | 80% | 77 nM | > 10000 nM | –
CCN(c1ccc(-c2c(C)ncc3nccn23)c(C)c1)c1nccc2occc12 | inactive | inactive | 80% | 36 nM | – | –
Cc1cc(-c2cccc3nccn23)ccc1Oc1nccc2occc12 | inactive | inactive | 29% | 530 nM | – | –
Cc1cc(N(CC2CC2)c2nccc3occc23)ccc1-c1c(C)ncc2nccn12 | inactive | inactive | 78% | 320 nM | – | –
FC(F)(F)c1cc(Oc2nccc3ccccc23)ccc1-c1cccc2nccn12 | inactive | inactive | 61% | 67 nM | – | –
Cc1cc(Oc2cc(N3CCCCC3)ccn2)ccc1-c1c(C)ncc2nccn12 | inactive | inactive | 26% | 640 nM | – | –
Cc1cc(N(C)c2nccc3occc23)ccc1-c1c(C)ncc2nccn12 | inactive | inactive | 79% | 88 nM | – | –
Cc1cc(Oc2nccc3[nH]ncc23)ccc1-c1c(C)ncc2nccn12 | – | – | 104% | 1.8 nM | > 10000 nM | –
Nc1cc(Oc2nccc3occc23)ccc1-c1cccc2nccn12 | – | – | 91% | 10 nM | 790 nM | Cmax [8]: 100 µM; Cmax [9]: 100 µM; Activity [10]: Non-Toxic; Emax (D(1A) dopamine receptor [6]): 54%; BPR [11]: 1.2 to 1.6; fold change (FC) (D(1A) dopamine receptor [7]): 1.7
Cc1cc(Oc2ccccn2)ccc1-c1c(C)ncc2nccn12 | – | – | 83% | 120 nM | > 10000 nM | –
Cc1cc(Nc2nccc3occc23)ccc1-c1c(C)ncc2nccn12 | – | – | 98% | 16 nM | > 10000 nM | –
FC(F)(F)c1cc(Oc2nccn3cccc23)ccc1-c1cccc2nccn12 | inactive | inactive | 78% | 7.8 nM | – | –
Cc1cc(N(c2nccc3occc23)C2CCCC2)ccc1-c1c(C)ncc2nccn12 | – | – | 68% | 1100 nM | > 10000 nM | –
FC(F)(F)c1cc(-c2cccc3nccn23)ccc1Oc1nccc2occc12 | inactive | inactive | – | – | – | Emax (D(1A) dopamine receptor [12]): inactive; Activity (D(1A) dopamine receptor [13]): inactive
Cc1cc(Oc2nccc3ccsc23)ccc1-c1c(C)ncc2nccn12 | – | – | 100% | 0.23 nM | 22 nM | Emax (D(1A) dopamine receptor [6]): 63%; fold change (FC) (D(1A) dopamine receptor [7]): 1.9
Cc1cc(Oc2nccc3occc23)ccc1-c1ccc(C#N)cn1 | inactive | inactive | – | > 10000 nM | – | –
FC(F)(F)c1cc(Oc2nccc3occ(C4CC4)c23)ccc1-c1cccc2nccn12 | inactive | inactive | 83% | 770 nM | – | –
FC(F)(F)c1cc(Oc2cc(N3CCCCC3)ccn2)ccc1-c1cccc2nccn12 | – | – | – | – | > 10000 nM | Emax (D(1A) dopamine receptor [12]): inactive; Activity (D(1A) dopamine receptor [13]): inactive
Cc1cc(Oc2nccc3occc23)ccc1-c1c(C)nc2cnccn12 | – | – | 63% | 5.8 nM | 2600 nM | Emax (D(1A) dopamine receptor [6]): 89%; fold change (FC) (D(1A) dopamine receptor [7]): 4.1

Compound | Emax (D(1A) dopamine receptor [1]) | Activity (D(1A) dopamine receptor [2]) | Emax (D(1A) dopamine receptor [3]) | EC50 (D(1A) dopamine receptor [4]) | EC50 (D(1A) dopamine receptor [5]) | other results
Cc1cc(Oc2nccn3cccc23)ccc1-c1c(C)ncc2nccn12 | – | – | 83% | – | – | Emax (D(1A) dopamine receptor [6]): 59%; fold change (FC) (D(1A) dopamine receptor [7]): 15
Cc1cc(Oc2nccc3occc23)ccc1-c1nc(N)cnc1C | – | – | 91% | 22 nM | > 10000 nM | –
CCOc1ncnc(C)c1-c1ccc(Oc2nccc3occc23)cc1C | – | – | 67% | 12 nM | > 10000 nM | –
Cc1cc(Oc2nccc3occc23)cc(C)c1-c1cccc2nccn12 | inactive | inactive | – | – | – | Emax (D(1A) dopamine receptor [12]): inactive; Activity (D(1A) dopamine receptor [13]): inactive
Fc1cc(-c2cccc3nccn23)cc(F)c1Oc1nccc2occc12 | – | – | 57% | 190 nM | > 10000 nM | –
Cc1cc(N(c2nccc3occc23)C(C)C)ccc1-c1c(C)ncc2nccn12 | inactive | inactive | 67% | 100 nM | – | –
FC(F)(F)c1cc(Oc2ccccn2)ccc1-c1cccc2nccn12 | inactive | inactive | 65% | 270 nM | – | –
Cc1cc(Oc2nccc3occ(C4CC4)c23)ccc1-c1c(C)ncc2nccn12 | inactive | inactive | 67% | 62 nM | – | –
Cc1ncc2nccn2c1-c1ccc(Oc2nccc3occc23)cc1N | – | – | 104% | 1.3 nM | 210 nM | Emax (D(1A) dopamine receptor [6]): 81%; fold change (FC) (D(1A) dopamine receptor [7]): 2.7
Oc1cc2c(cc1O)[C@H]1c3ccccc3CN[C@@H]1CC2 (racemic) | – | – | – | – | – | fold change (FC) (D(1A) dopamine receptor [7]): 7.5
Cc1ncc2nccn2c1-c1cc(F)c(Oc2nccc3occc23)c(F)c1 | inactive | inactive | 66% | 140 nM | – | –
Cc1cc(Oc2nccc3occc23)ccc1-c1cc(N)cnc1C | – | – | 67% | 13 nM | 1100 nM | Emax (D(1A) dopamine receptor [6]): 64%; fold change (FC) (D(1A) dopamine receptor [7]): 1.2
Cc1cc(Oc2ncccc2Br)ccc1-c1c(C)ncc2nccn12 | inactive | inactive | – | > 10000 nM | – | –
COC(=O)c1cccn2c(-c3ccc(Oc4nccc5occc45)cc3C)cnc12 | inactive | inactive | 44% | 1000 nM | – | –
Cc1cc(Oc2nccc3occc23)ccc1-c1c(C)cnnc1C | inactive | inactive | 61% | 1.2 nM | – | –
FC(F)(F)c1cc(Oc2nccn3ccnc23)ccc1-c1cccc2nccn12 | inactive | inactive | 54% | 180 nM | – | –
Cc1ncc2nccn2c1-c1ccc(Oc2nccc3occc23)c(C(F)(F)F)c1 | inactive | inactive | – | – | – | Emax (D(1A) dopamine receptor [12]): inactive; Activity (D(1A) dopamine receptor [13]): inactive
Cc1ncc2nccn2c1-c1ccc(Oc2nccc3occc23)c(C)c1C | inactive | inactive | 54% | 55 nM | – | –
Cc1cc(Oc2cccc3occc23)ccc1-c1c(C)ncc2nccn12 | inactive | inactive | 69% | 79 nM | – | –
Cc1cc(Oc2nccc3occc23)ccc1-c1cncc(C(N)=O)c1 | inactive | inactive | 59% | 1300 nM | – | –
Cc1cc(-c2c(C)ncc3nccn23)ccc1Oc1nccc2occc12 | inactive | inactive | 62% | 610 nM | – | –
Cc1c(Oc2nccc3occc23)ccc(-c2cccc3nccn23)c1C | inactive | inactive | 30% | 110 nM | – | –

Source: ChEMBL document CHEMBL4390674, “Defining Structure-Functional Selectivity Relationships (SFSR) for a Class of Non-Catechol Dopamine D1 Receptor Agonists” (J Med Chem, 2019)
